In ChEMBL document CHEMBL4196230, “Design, Synthesis, and Blood-Brain Barrier Transport Study of Pyrilamine Derivatives as Histone Deacetylase Inhibitors” (ACS Med Chem Lett, 2018):

Legend:
[1] = Substrate activity at PYSOCA in human CMEC/D3 cells assessed as transporter-mediated drug uptake measured for 2 mins at 37degC in presence of memantine; format: ADME, cell-based
[2] = target: Histone deacetylase 3/Nuclear receptor corepressor 2 (HDAC3/NCoR2) (Homo sapiens, UniProt O15379); assay: Inhibition of human full length C-terminal His-tagged HDAC3/N-terminal GST-tagged human NCOR2 (395 to 489 residues) co-expressed in baculovirus infected Sf9 insect cells using HDAC substrate 3 measured after 30 mins by fluorescence assay
Sequence of Histone deacetylase 3/Nuclear receptor corepressor 2 (HDAC3/NCoR2) (O15379 whole entry, the tested form may be a part): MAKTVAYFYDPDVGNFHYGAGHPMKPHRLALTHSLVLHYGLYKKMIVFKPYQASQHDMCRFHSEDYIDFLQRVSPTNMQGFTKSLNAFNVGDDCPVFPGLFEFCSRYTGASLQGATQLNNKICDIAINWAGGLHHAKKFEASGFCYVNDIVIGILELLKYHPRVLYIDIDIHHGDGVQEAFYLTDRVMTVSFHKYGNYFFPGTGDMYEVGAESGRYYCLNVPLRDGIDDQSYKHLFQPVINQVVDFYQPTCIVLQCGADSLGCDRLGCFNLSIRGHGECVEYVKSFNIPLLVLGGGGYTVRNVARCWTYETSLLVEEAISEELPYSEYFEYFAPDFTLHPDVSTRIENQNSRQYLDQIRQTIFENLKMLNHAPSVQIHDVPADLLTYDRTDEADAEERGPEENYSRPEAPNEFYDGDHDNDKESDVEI
Sequence of Histone deacetylase 3/Nuclear receptor corepressor 2 (HDAC3/NCoR2) (Q9Y618 whole entry, further chain, the tested form may be a part): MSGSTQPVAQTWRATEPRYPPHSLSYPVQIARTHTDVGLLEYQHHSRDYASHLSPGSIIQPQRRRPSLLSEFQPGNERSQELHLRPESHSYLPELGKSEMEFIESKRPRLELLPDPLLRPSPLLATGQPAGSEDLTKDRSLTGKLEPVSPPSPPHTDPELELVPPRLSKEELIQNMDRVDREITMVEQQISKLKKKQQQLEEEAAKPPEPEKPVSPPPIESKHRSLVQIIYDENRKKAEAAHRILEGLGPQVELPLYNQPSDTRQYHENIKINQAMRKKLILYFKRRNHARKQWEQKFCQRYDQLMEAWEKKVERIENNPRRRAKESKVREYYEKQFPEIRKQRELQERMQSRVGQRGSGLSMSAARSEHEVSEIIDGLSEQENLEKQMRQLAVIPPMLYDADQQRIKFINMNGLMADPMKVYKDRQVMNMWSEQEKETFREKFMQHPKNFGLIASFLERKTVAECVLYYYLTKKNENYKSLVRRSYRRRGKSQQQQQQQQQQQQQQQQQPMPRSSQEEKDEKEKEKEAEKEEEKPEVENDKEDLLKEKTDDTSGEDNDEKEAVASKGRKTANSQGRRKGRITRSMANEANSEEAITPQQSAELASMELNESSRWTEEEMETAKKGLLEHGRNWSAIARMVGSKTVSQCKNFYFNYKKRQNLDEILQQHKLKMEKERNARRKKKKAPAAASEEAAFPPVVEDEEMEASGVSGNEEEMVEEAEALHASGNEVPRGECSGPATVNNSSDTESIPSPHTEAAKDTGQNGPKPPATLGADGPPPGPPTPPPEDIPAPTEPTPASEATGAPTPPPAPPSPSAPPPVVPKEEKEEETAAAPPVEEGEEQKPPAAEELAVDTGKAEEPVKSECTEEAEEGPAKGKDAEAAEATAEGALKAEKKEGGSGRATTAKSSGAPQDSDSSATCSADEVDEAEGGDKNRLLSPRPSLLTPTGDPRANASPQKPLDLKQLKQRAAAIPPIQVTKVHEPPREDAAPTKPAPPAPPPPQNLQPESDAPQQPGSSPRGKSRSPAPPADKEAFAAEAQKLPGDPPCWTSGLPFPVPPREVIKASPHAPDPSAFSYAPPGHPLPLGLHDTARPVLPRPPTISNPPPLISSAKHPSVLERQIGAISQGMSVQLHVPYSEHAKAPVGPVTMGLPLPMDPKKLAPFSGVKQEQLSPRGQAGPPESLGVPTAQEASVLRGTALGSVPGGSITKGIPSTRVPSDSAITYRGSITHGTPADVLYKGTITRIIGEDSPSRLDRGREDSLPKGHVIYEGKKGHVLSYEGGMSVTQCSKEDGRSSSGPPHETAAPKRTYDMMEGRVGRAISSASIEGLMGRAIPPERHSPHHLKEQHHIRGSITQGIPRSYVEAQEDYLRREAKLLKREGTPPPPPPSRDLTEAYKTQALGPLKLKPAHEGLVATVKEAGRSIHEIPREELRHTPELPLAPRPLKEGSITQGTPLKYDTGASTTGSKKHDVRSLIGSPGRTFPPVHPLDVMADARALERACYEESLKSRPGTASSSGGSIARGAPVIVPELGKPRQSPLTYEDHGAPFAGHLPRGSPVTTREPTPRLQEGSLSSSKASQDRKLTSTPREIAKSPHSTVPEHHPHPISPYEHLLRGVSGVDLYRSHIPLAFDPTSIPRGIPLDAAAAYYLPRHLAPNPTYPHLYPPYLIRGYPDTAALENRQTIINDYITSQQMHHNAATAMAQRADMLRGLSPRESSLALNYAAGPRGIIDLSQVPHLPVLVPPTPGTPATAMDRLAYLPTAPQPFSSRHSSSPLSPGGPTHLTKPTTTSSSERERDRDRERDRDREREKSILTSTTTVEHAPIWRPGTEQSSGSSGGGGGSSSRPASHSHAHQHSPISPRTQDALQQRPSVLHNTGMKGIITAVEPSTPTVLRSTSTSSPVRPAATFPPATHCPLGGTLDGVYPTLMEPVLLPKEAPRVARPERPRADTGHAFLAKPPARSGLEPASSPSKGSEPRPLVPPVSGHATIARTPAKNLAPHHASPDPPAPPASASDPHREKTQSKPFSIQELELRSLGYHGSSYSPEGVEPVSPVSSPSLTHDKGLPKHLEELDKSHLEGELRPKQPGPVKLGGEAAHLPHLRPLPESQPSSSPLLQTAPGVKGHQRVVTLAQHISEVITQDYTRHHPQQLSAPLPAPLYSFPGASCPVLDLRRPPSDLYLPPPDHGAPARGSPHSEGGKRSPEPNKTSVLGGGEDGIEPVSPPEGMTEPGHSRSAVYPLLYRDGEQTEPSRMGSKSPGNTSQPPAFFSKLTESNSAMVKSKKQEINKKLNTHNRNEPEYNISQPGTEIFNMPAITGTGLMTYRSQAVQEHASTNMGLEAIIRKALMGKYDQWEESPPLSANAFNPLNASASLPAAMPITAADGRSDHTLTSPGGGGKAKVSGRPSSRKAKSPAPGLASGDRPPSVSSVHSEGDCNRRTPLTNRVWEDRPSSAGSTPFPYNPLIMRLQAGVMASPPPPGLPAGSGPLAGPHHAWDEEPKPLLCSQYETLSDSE

[3] = target: Histone deacetylase 9 (Homo sapiens) (UniProt Q9UKV0); assay: Inhibition of recombinant human C-terminal His-tagged HDAC9 (604 to 1066 residues) expressed in baculovirus infected insect cells at 30 uM using HDAC class 2a substrate measured after 30 mins by fluorescence assay relative to control
Sequence of Histone deacetylase 9 (Homo sapiens) (Q9UKV0 whole entry, the tested form may be a part): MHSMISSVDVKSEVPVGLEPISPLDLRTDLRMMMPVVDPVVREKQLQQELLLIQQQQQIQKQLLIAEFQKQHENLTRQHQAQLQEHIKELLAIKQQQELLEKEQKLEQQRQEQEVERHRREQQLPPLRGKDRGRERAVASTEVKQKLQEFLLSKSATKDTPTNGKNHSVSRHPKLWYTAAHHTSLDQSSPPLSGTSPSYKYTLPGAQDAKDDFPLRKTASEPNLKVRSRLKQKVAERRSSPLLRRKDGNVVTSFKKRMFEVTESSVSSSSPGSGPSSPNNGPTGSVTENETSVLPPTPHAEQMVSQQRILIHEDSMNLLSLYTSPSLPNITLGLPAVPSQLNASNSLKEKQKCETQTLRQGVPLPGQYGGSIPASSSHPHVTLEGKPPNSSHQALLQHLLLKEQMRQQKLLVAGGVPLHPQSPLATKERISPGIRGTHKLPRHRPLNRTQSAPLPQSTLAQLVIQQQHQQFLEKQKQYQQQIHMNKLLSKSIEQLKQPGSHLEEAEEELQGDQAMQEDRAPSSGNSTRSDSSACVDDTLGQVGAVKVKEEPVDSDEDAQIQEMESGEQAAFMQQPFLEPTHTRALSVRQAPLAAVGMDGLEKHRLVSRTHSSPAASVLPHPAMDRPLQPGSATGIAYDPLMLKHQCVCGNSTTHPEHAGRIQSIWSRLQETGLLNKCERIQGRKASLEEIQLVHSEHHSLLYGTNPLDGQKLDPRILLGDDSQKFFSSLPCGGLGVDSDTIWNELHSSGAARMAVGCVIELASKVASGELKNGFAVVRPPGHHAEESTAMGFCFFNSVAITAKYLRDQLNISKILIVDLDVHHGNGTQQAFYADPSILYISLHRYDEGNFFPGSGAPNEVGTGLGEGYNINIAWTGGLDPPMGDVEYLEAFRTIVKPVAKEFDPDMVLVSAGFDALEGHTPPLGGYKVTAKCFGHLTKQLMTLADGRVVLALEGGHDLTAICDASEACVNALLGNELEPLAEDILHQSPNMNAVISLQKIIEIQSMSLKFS

[4] = target: T1, Protein deacetylase HDAC6 (Homo sapiens) (UniProt Q9UBN7); assay: Inhibition of recombinant human HDAC6 expressed in baculovirus infected insect cells at 30 uM using HDAC substrate 3 measured after 30 mins by fluorescence assay relative to control
T1 sequence (whole entry): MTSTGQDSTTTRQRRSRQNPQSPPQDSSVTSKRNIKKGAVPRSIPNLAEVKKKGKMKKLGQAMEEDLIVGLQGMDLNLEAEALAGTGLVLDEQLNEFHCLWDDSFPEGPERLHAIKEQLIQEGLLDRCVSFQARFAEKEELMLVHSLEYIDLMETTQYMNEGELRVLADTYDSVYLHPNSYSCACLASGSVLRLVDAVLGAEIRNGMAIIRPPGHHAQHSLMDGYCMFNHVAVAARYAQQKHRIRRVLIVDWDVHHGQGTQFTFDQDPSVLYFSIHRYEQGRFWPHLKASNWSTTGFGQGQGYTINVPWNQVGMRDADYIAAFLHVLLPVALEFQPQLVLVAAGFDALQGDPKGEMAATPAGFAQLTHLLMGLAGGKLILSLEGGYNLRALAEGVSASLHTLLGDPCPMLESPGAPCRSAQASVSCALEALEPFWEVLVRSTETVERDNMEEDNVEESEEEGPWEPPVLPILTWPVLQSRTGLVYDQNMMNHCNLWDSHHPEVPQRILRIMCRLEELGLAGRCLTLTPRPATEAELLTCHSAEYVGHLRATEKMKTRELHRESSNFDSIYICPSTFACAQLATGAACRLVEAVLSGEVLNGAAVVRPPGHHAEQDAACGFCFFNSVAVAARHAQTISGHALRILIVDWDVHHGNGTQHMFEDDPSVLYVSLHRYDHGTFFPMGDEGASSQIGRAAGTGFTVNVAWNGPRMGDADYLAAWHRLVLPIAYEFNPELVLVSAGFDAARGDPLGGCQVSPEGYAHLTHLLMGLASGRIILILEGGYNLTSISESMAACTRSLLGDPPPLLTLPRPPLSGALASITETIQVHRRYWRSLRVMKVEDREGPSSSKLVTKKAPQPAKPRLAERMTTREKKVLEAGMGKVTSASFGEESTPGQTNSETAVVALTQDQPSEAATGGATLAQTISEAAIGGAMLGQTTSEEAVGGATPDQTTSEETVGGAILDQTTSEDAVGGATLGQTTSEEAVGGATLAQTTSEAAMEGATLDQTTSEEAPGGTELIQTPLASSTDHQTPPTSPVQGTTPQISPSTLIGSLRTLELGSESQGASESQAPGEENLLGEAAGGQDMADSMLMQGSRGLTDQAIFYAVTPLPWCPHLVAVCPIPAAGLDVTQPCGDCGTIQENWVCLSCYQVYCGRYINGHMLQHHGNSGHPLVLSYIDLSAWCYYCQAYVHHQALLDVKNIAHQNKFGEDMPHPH

[5] = Substrate activity at PYSOCA in human CMEC/D3 cells assessed as transporter-mediated drug uptake measured for 1 min at 37degC in presence of NH4Cl under intracellular alkalization condition; format: ADME, cell-based
Outline: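 hCMEC/D3 cells were pretreated in transport buffer with or without 30 mM NH4Cl. Uptake was then measured at 37 °C for 1 min with or without 30 mM NH4Cl (Control, Pre and Acute conditions). Mean ± S.E., n = 4.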

[6] = target: T2, Protein deacetylase HDAC6 (Mus musculus) (UniProt Q9Z2V5); assay: Inhibition of mouse HDAC6 expressed in 293T cells at 100 uM using Ac-KGLGK(Ac)-MCA as substrate measured after 30 mins by fluorescence assay relative to control
T2 sequence (whole entry): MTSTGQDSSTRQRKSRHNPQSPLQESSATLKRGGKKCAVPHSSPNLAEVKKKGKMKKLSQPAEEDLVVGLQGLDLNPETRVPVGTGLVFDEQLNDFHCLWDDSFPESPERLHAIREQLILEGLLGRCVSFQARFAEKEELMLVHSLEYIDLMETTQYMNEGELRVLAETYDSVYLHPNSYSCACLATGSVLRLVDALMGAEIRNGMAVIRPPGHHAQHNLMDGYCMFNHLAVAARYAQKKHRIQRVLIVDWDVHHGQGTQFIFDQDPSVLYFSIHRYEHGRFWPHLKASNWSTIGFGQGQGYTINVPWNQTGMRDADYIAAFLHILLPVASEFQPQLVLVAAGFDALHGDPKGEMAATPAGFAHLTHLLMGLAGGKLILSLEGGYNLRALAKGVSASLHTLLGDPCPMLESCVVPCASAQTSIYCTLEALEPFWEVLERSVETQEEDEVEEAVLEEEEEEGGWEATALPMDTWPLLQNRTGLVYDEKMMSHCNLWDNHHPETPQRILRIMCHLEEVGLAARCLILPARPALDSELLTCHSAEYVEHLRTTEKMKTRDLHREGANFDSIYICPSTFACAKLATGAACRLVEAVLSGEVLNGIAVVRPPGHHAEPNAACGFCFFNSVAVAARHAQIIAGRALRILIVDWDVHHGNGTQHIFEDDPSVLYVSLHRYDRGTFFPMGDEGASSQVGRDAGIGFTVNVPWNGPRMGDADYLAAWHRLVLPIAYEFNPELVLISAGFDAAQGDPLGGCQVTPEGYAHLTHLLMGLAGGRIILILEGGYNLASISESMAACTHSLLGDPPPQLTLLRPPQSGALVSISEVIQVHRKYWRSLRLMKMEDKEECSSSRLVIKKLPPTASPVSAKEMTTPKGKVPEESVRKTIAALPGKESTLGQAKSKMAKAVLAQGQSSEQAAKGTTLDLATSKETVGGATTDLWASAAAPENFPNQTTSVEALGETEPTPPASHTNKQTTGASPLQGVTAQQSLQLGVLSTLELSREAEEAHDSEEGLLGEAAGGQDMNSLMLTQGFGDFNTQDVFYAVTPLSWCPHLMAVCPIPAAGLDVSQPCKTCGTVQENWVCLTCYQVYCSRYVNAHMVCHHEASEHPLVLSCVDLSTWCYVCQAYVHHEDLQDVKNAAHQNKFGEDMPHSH

[7] = Substrate activity at PYSOCA in human CMEC/D3 cells assessed as transporter-mediated drug uptake measured for 2 mins at 37degC in presence of choline; format: ADME, cell-based

SMILES: COc1ccc(CN(CCN(C)C)c2ccc(C(=O)Nc3ccccc3N)cn2)cc1
- Activity [1]: Not Active
- IC50 [2]: 12 µM
- inhibition [3]: < 10%
- inhibition [4]: < 10%
- Activity [5]: Not Active
- inhibition [6]: 11%
- Activity [7]: Active
